# High-throughput results deposited in PubChem BioAssay by Broad Institute.
# AF4-AF9 inh: blocks AF4 peptide binding to human AF9 | P42568 | AlphaScreen, biotin-AF4 peptide binding to FLAG-AF9 | inhibition, % at 10 µM | hit rate 0.47% among 350,000 | AID 651704;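 active means every replicate reaching a set inhibition limit, whatever the replicate mean, cut at about 25% in these data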;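 further: 0% = plate neutral control median and 100% = total signal loss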
# Target sequence (P42568 whole entry, looked up): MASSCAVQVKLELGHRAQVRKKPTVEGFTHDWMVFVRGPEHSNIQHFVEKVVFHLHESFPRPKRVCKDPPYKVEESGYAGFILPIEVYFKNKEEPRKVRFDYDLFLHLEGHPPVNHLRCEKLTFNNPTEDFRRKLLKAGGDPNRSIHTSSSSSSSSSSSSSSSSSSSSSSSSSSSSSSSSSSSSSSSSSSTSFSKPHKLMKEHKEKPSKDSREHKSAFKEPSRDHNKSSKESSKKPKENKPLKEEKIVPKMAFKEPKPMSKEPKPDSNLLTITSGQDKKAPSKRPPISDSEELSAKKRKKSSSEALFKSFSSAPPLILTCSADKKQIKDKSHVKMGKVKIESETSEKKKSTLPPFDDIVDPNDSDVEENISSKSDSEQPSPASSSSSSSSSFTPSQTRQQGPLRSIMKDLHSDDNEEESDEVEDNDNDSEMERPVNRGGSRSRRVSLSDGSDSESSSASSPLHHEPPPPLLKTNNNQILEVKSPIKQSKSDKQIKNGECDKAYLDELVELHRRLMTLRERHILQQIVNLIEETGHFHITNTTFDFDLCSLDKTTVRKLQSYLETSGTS
# INS-1E GSIS act: primary screen for activators of insulin secretion dependent on glucose, INS-1E cells, GLuc reporter luminescence; INS-1E GLuc reporter insulin secretion, 2-3 h; activation, % at 16.6 µM; hit rate 0.61% among 370,000;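 active means lowest replicate activation of at least 40%, so every replicate reaches that level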;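 further: 0% = median of neutral control wells and 100% = median of IBMX positive control wells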
# EWS-Fli inh: blocks EWS/Fli oncoprotein-driven transcription | A673 NR0B1-luciferase reporter, viability-normalised | inhibition, % at 12.6 µM | hit rate 0.67% among 350,000;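 active means mean inhibition of at least 50% after viability correction, with every replicate also passing that limit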;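 further: firefly luciferase signal divided by Alamar Blue viability fluorescence both relative to DMSO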
# Xi reactivation: reactivates the inactive X chromosome in mouse fibroblasts | hit rate 0.055% among 360,000 | XiGFP mouse fibroblasts, % GFP-positive cells imaging, 3 d; cells co-treated with 5-aza-dC sensitizer; scaled so ellipticine positive control = 100% | activation, % at 7.58 µM | AID 743238;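 active means mean normalized replicate activation at least 10% and every replicate at or above 10%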;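 further: 0% = median of on-plate neutral control wells and 100% = ellipticine 6 µM median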
#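 Material: XiGFP fibroblasts, SV40-immortalized; Buffer or medium: DMEM containing 5-aza-dC; Compound dosing: single point; Times: 3 days compound exposure.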
# PGC1a acetyl inh: modulators of PGC1a acetylation. U2OS PGC1a acetylation, AlphaScreen anti-acetyl-lysine; with virally co-expressed GCN5 acetyltransferase. inhibition, % at 15.6 µM. hit rate 0.17% among 350,000. AID 651687;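 active means every replicate shows inhibition of at least 40%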;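 further: 0% = neutral control wells and 100% = positive control wells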
# PAX8 inh HTS: inhibitors of PAX8 transcriptional activity in RMG-I cells; hit rate 1.2% among 360,000; inhibition, % at 12.6 µM; RMG-I TPO-luciferase reporter, SteadyGlo, 24 h;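 active means mean replicate inhibition at least 60% with every replicate also reaching 60%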;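 further: luciferase light reporting Pax8 driven TPO promoter activity; plate controls were median of neutral control wells for no effect and mitoxantrone controls for full effect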
# An asterisk follows results filed as active; ? = inconclusive; nt = not tested or not shown; ! = a repeat was not active. In the library only some 2.1% were active in any assay of this set; here they are far more common.
SMILES,AF4-AF9 inh,INS-1E GSIS act,EWS-Fli inh,Xi reactivation,PGC1a acetyl inh,PAX8 inh HTS
O=C1SC(c2ccccc2)=C/C1=C\N1CCCCC1,30*,-5,-3,nt,nt,nt
COc1ccc(N2CCN(CCCNC(=S)Nc3c(C)cccc3C)CC2)cc1,43*,-37,3,0,2,17
C=CC(=O)N=c1sc2ccccc2n1-c1ccccc1,0,-8,4,0,8,92*
CCC(=O)N1CC2(CN(Cc3ccc(Cl)cc3)C2)c2c(n(C)c3cc(OC)ccc23)[C@@H]1CO,38*,-5,0,0,-23,-5
Cc1ccc(OCC(=O)NNC(=O)C(C)Sc2ncnc3sc(C)c(C)c23)cc1 (centres undefined),nt,nt,nt,nt,8,32
CC(=O)c1c(C)oc2ccc(NS(=O)(=O)c3ccc(F)cc3C)cc12,-6,223*,24,0,nt,11
COC(=O)c1ccc(-c2nc(-c3cccs3)no2)cc1,3,-5,58*,0,-14,-56
Cc1ccc(/C=C/c2nc3ccccc3c(=O)[nH]2)cc1,-1,-1,70*,0,9,-1
Cc1noc(C)c1S(=O)(=O)Nc1ccc2c(c1)C(=O)N([C@H](C)CO)C[C@@H](C)[C@@H](CN(C)Cc1ccc(C(F)(F)F)cc1)OCCCC[C@H](C)O2,-6,-10,nt,0,11,86*
Cc1noc(C)c1NC(=O)Nc1ccc2c(c1)C(=O)N([C@@H](C)CO)C[C@H](C)[C@@H](CN(C)Cc1ccc(C(F)(F)F)cc1)OCCCC[C@H](C)O2,3,-7,13,-1,27,-14
C[C@@H]1CN([C@H](C)CO)S(=O)(=O)c2ccc(C#Cc3ccncc3)cc2O[C@H]1CN(C)C(=O)C1CCCCC1,-3,-24,15,0,-21,78*
C[C@H]1CN([C@@H](C)CO)C(=O)Cc2cc(NS(=O)(=O)c3ccccc3)ccc2O[C@H]1CN(C)C(=O)Nc1ccc(F)cc1,-3,5,-5,0,-1,-25
O=C1NC[C@H](c2ccccc2)OC(=O)[C@@H](Cc2ccc(F)cc2)C/C=C\C[C@H]1CC(=O)N(CCO)Cc1ccccc1,-10,-22,19,0,3,86*
CCC(C)N1CCC2(CC1)N=c1c(c3c4c5c(C)c(O)c3c(O)c1=NC(=O)C(C)=CC=C[C@H](C)[C@H](O)[C@@H](C)[C@@H](O)[C@@H](C)[C@H](OC(C)=O)[C@H](C)[C@@H](OC)C=CO[C@@](C)(O5)C4=O)N2 (some centres undefined),27*,nt,3,0,7,12
COc1ccc(S(=O)(=O)Nc2cccc3c2O[C@@H](CN(C)Cc2ccc(C(=O)Nc4ccccc4N)cc2)[C@@H](C)CN([C@H](C)CO)C3=O)cc1,1,-3,-9,2,-3,-10
C/C=C/Cn1c(Br)nc2c1c(=O)[nH]c(=O)n2C,0,65*,0,nt,-9,nt
CC=Cc1ccc2n(c1=O)C[C@H]1[C@H](CO)[C@@H](C(=O)NCC3CC3)[C@@H]2N1CCC (mixture of isomers),-1,5,3,0,5,1
N#C[C@@H]1[C@@H](c2ccc(C#CC3CCCCC3)cc2)[C@H](CO)N1S(=O)(=O)c1ccccc1,1,3,-5,0,-8,40
COC(=O)/C(=C1/Oc2ccc(C(C)(C)C)cc2S1)C(F)(F)F,-22,0,-34,0,10,-13
C[C@@H]1CCCCO[C@H](CN(C)C(=O)Nc2cccc3ccccc23)[C@H](C)CN([C@H](C)CO)C(=O)c2cc(NS(=O)(=O)c3ccc(F)cc3)ccc2O1,1,-1,13,0,-8,-9
C[C@H](CO)N1C[C@H](C)[C@@H](CN(C)C(=O)C2CC2)Oc2cc(-c3ccc(C(=O)N(C)C)cc3)ccc2S1(=O)=O,nt,-14,17,-1,-6,nt
CO[C@@H]1CN(C)C(=O)c2ccc(NC(=O)C3CCC3)cc2OC[C@@H](C)N(CC2CCCCC2)C[C@@H]1C,-3,nt,5,0,-2,9
C[C@@H]1CN([C@@H](C)CO)C(=O)c2cc(C#Cc3ccccn3)cnc2O[C@@H]1CN(C)CC1CCCC1,nt,-4,-4,0,-21,-3
O=C(Nc1ccc(F)cc1)N1C[C@@H]2N[C@H](C1)C2c1ccc(-c2ccccc2F)cc1 (some centres undefined),3,-9,-4,0,-5,108*!
COC(=O)C[C@@H]1CC[C@H]2[C@H](COc3ccc(NC(=O)Nc4cccc(Cl)c4)cc3C(=O)N2C)O1,0,-4,?,0,3,14
SMILES,AF4-AF9 inh,INS-1E GSIS act,EWS-Fli inh,Xi reactivation,PGC1a acetyl inh,PAX8 inh HTS
Cc1nc(=S)c2c([nH]1)-c1ccccc1CC21CCCCC1,3,1,54*,0,1,-18
CC(C)c1ccc2c(c1)CCC1C(C)(CN)CCCC21C (centres undefined),9,13,59*,0,-2,41
CCOC(=O)N1CCN(c2nc(-c3cccs3)nc3ccccc23)CC1,1,3,7,0,nt,-4
CCCc1cc(C(=O)N2CCN(C(c3ccccc3)c3ccccc3)CC2)no1,50*,-24,-5,0,0,7
O=C1OCC2=C1C(c1ccc(F)cc1)c1cc3c(cc1N2)OCO3 (centres undefined),0,nt,67*,0,nt,72*
CCCNC(=O)N1CC2(CN(C)C2)c2c(n(C)c3cc(OC)ccc23)[C@@H]1CO,nt,12,nt,0,nt,nt
C[C@@H]1CN([C@@H](C)CO)C(=O)Cc2cc(NS(=O)(=O)c3ccccc3)ccc2O[C@H]1CN(C)C,-9,11,1,0,-1,4
Nc1ccc2c3c(cccc13)C(=O)N(c1ccccc1)C2=O,-2,27,-18,1,nt,-3
Cc1cccc(C(=O)NNC(=O)c2c(O)c3ccccc3n(C)c2=O)c1,2,-24,15,0,-14,-1
O=C(C[C@H]1CC[C@H]2[C@@H](COC[C@@H](O)CN2Cc2cc(F)ccc2F)O1)N[C@@H]1CCN(Cc2ccccc2)C1,4,-1,6,0,6,-5
C[C@@H]1CN([C@@H](C)CO)C(=O)c2cc(NS(=O)(=O)c3cccs3)ccc2O[C@@H]1CN(C)S(C)(=O)=O,-2,11,-96,0,12,nt
CC(C)n1c(=S)[nH]c2cc(Cl)ccc21,14,4,6,0,69*,-19
C[C@@H]1CN([C@@H](C)CO)C(=O)c2cc(NS(=O)(=O)c3ccc(F)cc3)ccc2O[C@@H](C)CCCCO[C@@H]1CN(C)Cc1ccc(C(F)(F)F)cc1,-9,16,0,0,0,88*
COc1ccc(C2=NN(c3ccc(C(=O)O)cc3)C(c3ccc(OC)c(OC)c3)C2)cc1 (centres undefined),-4,53*,0,0,-5,-60
N#CC(=C1C=C(Br)C(=NO)C=C1Cl)c1cccc2ccccc12,26*,-20,5,0,-9,19
COc1cc(C2CC(c3cccs3)=NN2C(=O)CCl)ccc1OC(F)F (centres undefined),0,-31,61*,0,nt,-32
Cc1ccc(S(=O)(=O)N[C@H]2CC[C@H](CCn3cc(-c4cccc(F)c4)nn3)O[C@@H]2CO)cc1,1,-26,28,0,-2,34
COc1ccc(NC(=O)c2ccc(-n3cnnn3)cc2)c([N+](=O)[O-])c1,26*,14,-17,0,11,11
CCc1cc2c(COC(=O)c3cc(S(=O)(=O)N4CCOCC4)ccc3F)cc(=O)oc2cc1O,3,nt,45,0,30,20
